Source: ChEMBL document CHEMBL4715704, “Design, synthesis and biological evaluation of novel L-ascorbic acid-conjugated pentacyclic triterpene derivatives as potential influenza virus entry inhibitors” (Eur J Med Chem, 2016)
Active and inactive are the calls of the source. The calls are words filed in the database; no cut-off is given here.

How the values were obtained:
[1] = Binding affinity to recombinant influenza A virus A hemagglutinin by SPR assay
Method in brief: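 SPR used HA immobilized to about 16,000 RU. Compounds were injected as analytes at various concentrations in PBS-P running buffer (10 mM phosphate, 2.7 mM KCl, 137 mM NaCl, 0.05% P20, pH 4.5). Flow was 30 µL/min, with 60 s contact and 60 s dissociation, giving KD.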

Red blood cell = test: Inhibition of hemagglutinin in Influenza A virus A/WSN/33(H1N1)) assessed as reduction in virus-induced agglutination of chicken red blood cells pretreated for 1 hr followed by further incubated for 1 hr; format: cell-based; details: Influenza A virus (A/WSN/1933(H1N1))
Method in brief: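 Haemagglutination inhibition: compound was 3-fold serially diluted in saline and mixed with an equal volume of WSN virus (2 HA units) in V-bottom wells. Freshly prepared chicken RBC (1% v/v in saline) were added and incubated at room temperature. cRBC aggregation was scored visually, with anti-HA antibody as comparator.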

Influenza A virus [2] = test: Antiviral activity against Influenza A virus A/WSN/33(H1N1)) infected in MDCK cells assessed as suppression of viral genome translation after 8 to 10 hrs post infection by time of addition assay; format: functional, organism-based; details: A/WSN/1933(H1N1), time 8-10 hrs
Method in brief: (§1)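 Cells were seeded in 6-well plates at 5 × 10^5 per well 24 h before infection and kept at 37 °C, 5% CO2. They were infected with WSN at MOI 1. Compound was present during 0-10, 0-2, 2-5, 5-8 or 8-10 h post infection. Lysates were Western-blotted for viral NP, with GAPDH probed and DMSO as control.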

[3] = Cytotoxicity against MDCK cells after 40 hrs incubation by CellTiter-Glo assay; format: cell-based, Canis lupus familiaris; details: dog
Method in brief: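 Uninfected MDCK cells were grown overnight in 96-well plates in 1% FBS medium. They were exposed to increasing compound concentrations for 40 h, and viability was read by CellTiter-Glo luminescence.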

Influenza A virus [4] = test: Antiviral activity against Influenza A virus A/WSN/33(H1N1)) infected in MDCK cells assessed as suppression of viral genome replication after 8 to 10 hrs post infection by time of addition assay; format: functional, organism-based; details: A/WSN/1933(H1N1), time 8-10 hrs; method in brief: as §1
Influenza A virus [5] = test: Antiviral activity against Influenza A virus A/WSN/33(H1N1)) infected in MDCK cells assessed as inhibition rate at 50 uM by co-treatment assay; format: functional, A/WSN/1933(H1N1); design: scale not given: the % may be the effect or the level left
Influenza A virus [6] = test: Antiviral activity against Influenza A virus A/WSN/33(H1N1)) infected in MDCK cells assessed as suppression of virion assembly and release after 8 to 10 hrs post infection by time of addition assay; format: functional, organism-based; details: A/WSN/1933(H1N1), time 8-10 hrs; method in brief: as §1
Influenza A virus [7] = test: Antiviral activity against Influenza A virus A/WSN/33(H1N1)) infected in MDCK cells assessed as inhibition rate by pretreated virus at 50 uM; format: functional, A/WSN/1933(H1N1); design: scale not given: the % may be the effect or the level left
Influenza A virus [8] = test: Antiviral activity against Influenza A virus A/WSN/33(H1N1) infected in MDCK cells assessed as s reduction in cytopathic effect after 40 hrs incubation by CellTiter-Glo assay relative to control; format: functional, A/WSN/1933(H1N1)
Method in brief: (§2)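 MDCK cells seeded in 96-well plates and grown overnight, then infected with A/WSN/33 (H1N1) at MOI 0.1. Cells were kept in DMEM with 1% FBS, test compound, 2 µg/mL TPCK-trypsin and 1% DMSO final. After 40 h, cell viability was read by CellTiter-Glo luminescence to measure CPE reduction.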

Influenza A virus [9] = test: Antiviral activity against Influenza A virus A/WSN/33(H1N1) infected in MDCK cells assessed as s reduction in cytopathic effect after 40 hrs incubation by CellTiter-Glo assay; format: functional, organism-based; details: A/WSN/1933(H1N1); method in brief: as §2
Influenza A virus [10] = test: Antiviral activity against Influenza A virus A/WSN/33(H1N1)) infected in MDCK cells assessed as inhibition of virus infection at early stage after 2 hrs post infection by time of addition assay; format: functional, organism-based; details: A/WSN/1933(H1N1); method in brief: as §1

Compound | CC50 at 40 h [3] [µM] | inhibition (INH) (Influenza A virus [8]) [%] | EC50 (Influenza A virus [9]) [µM] | also measured
C=C(C)[C@@H]1CC[C@]2(C(=O)NCc3cn(C[C@H](O)[C@H]4OC(=O)C(OCc5ccccc5)=C4OCc4ccccc4)nn3)CC[C@]3(C)[C@H](CC[C@@H]4[C@@]5(C)CC[C@H](O)C(C)(C)[C@@H]5CC[C@]43C)[C@@H]12 | > 200 | 89.6 | 8.7 | Kd [1]: 3.76 µM; inhibition (Red blood cell): Dose-dependent effect; Activity (Influenza A virus [2]): Active; Activity (Influenza A virus [4]): Active; Activity (Influenza A virus [5]): 75%; Activity (Influenza A virus [6]): Active; Activity (Influenza A virus [7]): 87%; Activity (Influenza A virus [10]): Active
CC1(C)CC[C@]2(C(=O)NCc3cn(C[C@H](O)[C@H]4OC(=O)C(O)=C4O)nn3)CC[C@]3(C)C(=CC[C@@H]4[C@@]5(C)CC[C@H](O)C(C)(C)[C@@H]5CC[C@]43C)[C@@H]2C1 | 46.8 | – | – | –
CC1(C)CC[C@]2(C(=O)NC[C@H](O)[C@H]3OC(=O)C(O)=C3O)CC[C@]3(C)C(=CC[C@@H]4[C@@]5(C)CC[C@H](O)C(C)(C)[C@@H]5CC[C@]43C)[C@@H]2C1 | 41.9 | – | – | –
CC1(C)CC[C@]2(C(=O)NC[C@H](O)[C@H]3OC(=O)C(O)=C3O)[C@H](O)C[C@]3(C)C(=CC[C@@H]4[C@@]5(C)CC[C@H](O)C(C)(C)[C@@H]5CC[C@]43C)[C@@H]2C1 | 29.7 | – | – | –
CC1(C)CC[C@]2(C(=O)NCc3cn(C[C@H](O)[C@H]4OC(=O)C(OCc5ccccc5)=C4OCc4ccccc4)nn3)CC[C@]3(C)C(=CC[C@@H]4[C@@]5(C)CC[C@H](O)C(C)(C)[C@@H]5CC[C@]43C)[C@@H]2C1 | > 200 | 91.3 | 19.2 | –
C[C@H]1[C@H](C)CC[C@]2(C(=O)NC[C@H](O)[C@H]3OC(=O)C(OCc4ccccc4)=C3OCc3ccccc3)CC[C@]3(C)C(=CC[C@@H]4[C@@]5(C)CC[C@H](O)C(C)(C)[C@@H]5CC[C@]43C)[C@H]12 | > 200 | 88.1 | 26.4 | –
CC1(C)CC[C@]2(C(=O)NCc3cn(C[C@H](O)[C@H]4OC(=O)C(OCc5ccccc5)=C4OCc4ccccc4)nn3)[C@H](O)C[C@]3(C)C(=CC[C@@H]4[C@@]5(C)CC[C@H](O)C(C)(C)[C@@H]5CC[C@]43C)[C@@H]2C1 | > 200 | 87 | 56.6 | –
CCOC(=O)C1=C[C@@H](OC(CC)CC)[C@H](NC(C)=O)[C@@H](N)C1.O=P(O)(O)O [OSELTAMIVIR PHOSPHATE] | > 200 | 86.5 | 12.5 | –
COC1=C(OC)[C@@H]([C@@H](O)Cn2cc(CNC(=O)[C@]34CC[C@@H](C)[C@H](C)[C@H]3C3=CC[C@@H]5[C@@]6(C)CC[C@H](O)C(C)(C)[C@@H]6CC[C@@]5(C)[C@]3(C)C[C@H]4O)nn2)OC1=O | 52.5 | – | – | –
CC1(C)CC[C@]2(C(=O)NC[C@H](O)[C@H]3OC(=O)C(OCc4ccccc4)=C3OCc3ccccc3)[C@H](O)C[C@]3(C)C(=CC[C@@H]4[C@@]5(C)CC[C@H](O)C(C)(C)[C@@H]5CC[C@]43C)[C@@H]2C1 | > 200 | 71.1 | 30.3 | –
C=C(C)[C@@H]1CC[C@]2(C(=O)NCc3cn(C[C@H](O)[C@H]4OC(=O)C(O)=C4O)nn3)CC[C@]3(C)[C@H](CC[C@@H]4[C@@]5(C)CC[C@H](O)C(C)(C)[C@@H]5CC[C@]43C)[C@@H]12 | > 200 | 93.1 | 41.3 | Kd [1]: 8.04 µM
CC1(C)CC[C@]2(C(=O)NCc3cn(C[C@H](O)[C@H]4OC(=O)C(O)=C4O)nn3)[C@H](O)C[C@]3(C)C(=CC[C@@H]4[C@@]5(C)CC[C@H](O)C(C)(C)[C@@H]5CC[C@]43C)[C@@H]2C1 | 59.3 | – | – | –
CC(C)[C@@H]1CC[C@]2(C(=O)NC[C@H](O)[C@H]3OC(=O)C(O)=C3O)CC[C@]3(C)[C@H](CC[C@@H]4[C@@]5(C)CC[C@H](O)C(C)(C)[C@@H]5CC[C@]43C)[C@@H]12 | > 200 | 84.4 | 35.6 | –
C=C(C)[C@@H]1CC[C@]2(C(=O)NC[C@H](O)[C@H]3OC(=O)C(OCc4ccccc4)=C3OCc3ccccc3)CC[C@]3(C)[C@H](CC[C@@H]4[C@@]5(C)CC[C@H](O)C(C)(C)[C@@H]5CC[C@]43C)[C@@H]12 | > 200 | 89.6 | 23.7 | –
C[C@H]1[C@H](C)CC[C@]2(C(=O)NCc3cn(C[C@H](O)[C@H]4OC(=O)C(OCc5ccccc5)=C4OCc4ccccc4)nn3)CC[C@]3(C)C(=CC[C@@H]4[C@@]5(C)CC[C@H](O)C(C)(C)[C@@H]5CC[C@]43C)[C@H]12 | > 200 | 90.8 | 25.7 | –
C=C(C)[C@@H]1CC[C@@]2(C(=O)NCc3cn(C[C@H](O)[C@H]4OC(=O)C(OC)=C4OC)nn3)[C@H]1[C@H]1CC[C@@H]3[C@@]4(C)CC[C@H](O)C(C)(C)[C@@H]4CC[C@@]3(C)[C@]1(C)C[C@H]2O | 43.9 | – | – | –
COC1=C(OC)[C@@H]([C@@H](O)Cn2cc(CNC(=O)[C@]34CCC(C)(C)C[C@H]3C3=CC[C@@H]5[C@@]6(C)CC[C@H](O)C(C)(C)[C@@H]6CC[C@@]5(C)[C@]3(C)CC4)nn2)OC1=O | 19.6 | – | – | –
C[C@H]1[C@H](C)CC[C@]2(C(=O)NCc3cn(C[C@H](O)[C@H]4OC(=O)C(O)=C4O)nn3)[C@H](O)C[C@]3(C)C(=CC[C@@H]4[C@@]5(C)CC[C@H](O)C(C)(C)[C@@H]5CC[C@]43C)[C@H]12 | 41.1 | – | – | –
CC1(C)CC[C@]2(C(=O)NC[C@H](O)[C@H]3OC(=O)C(OCc4ccccc4)=C3OCc3ccccc3)CC[C@]3(C)C(=CC[C@@H]4[C@@]5(C)CC[C@H](O)C(C)(C)[C@@H]5CC[C@]43C)[C@@H]2C1 | > 200 | 81.9 | 25.3 | –
COC1=C(OC)[C@@H]([C@@H](O)Cn2cc(CNC(=O)[C@]34CCC(C)(C)C[C@H]3C3=CC[C@@H]5[C@@]6(C)CC[C@H](O)C(C)(C)[C@@H]6CC[C@@]5(C)[C@]3(C)C[C@H]4O)nn2)OC1=O | 5.6 | – | – | –
